Numbering of substitutions follows the chain as printed. One block for each compound: values may come before it.
Assays:
[1] = molecular target: hCHT (human chitotriosidase) (Homo sapiens, UniProt Q13231); assay: Chitinase activity assay, steady-state kinetics; assay type: biochemical
Summary of the method: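 Human chitotriosidase at 2 nM final with fluorigenic 4MU-(GlcNAc)3 in 0.2 M Na2HPO4/0.1 M citric acid pH 5.5, incubated 60 min at 37°C. Quenched with 3 M glycine/NaOH pH 10; 4MU product read at ex 360/em 460 nm. Reactions run in triplicate, with no-enzyme readings subtracted. Km and kcat from steady-state fit, means ± S.E.M. of three independent experiments.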

[2] = molecular target: T1, YKL-39 S143D/I145E active mutant (Homo sapiens, UniProt Q15782, I145E/S143D); assay: Chitinase activity assay, steady-state kinetics and inhibition; assay type: biochemical
T1 sequence (Q15782 27-390 S143D/I145E): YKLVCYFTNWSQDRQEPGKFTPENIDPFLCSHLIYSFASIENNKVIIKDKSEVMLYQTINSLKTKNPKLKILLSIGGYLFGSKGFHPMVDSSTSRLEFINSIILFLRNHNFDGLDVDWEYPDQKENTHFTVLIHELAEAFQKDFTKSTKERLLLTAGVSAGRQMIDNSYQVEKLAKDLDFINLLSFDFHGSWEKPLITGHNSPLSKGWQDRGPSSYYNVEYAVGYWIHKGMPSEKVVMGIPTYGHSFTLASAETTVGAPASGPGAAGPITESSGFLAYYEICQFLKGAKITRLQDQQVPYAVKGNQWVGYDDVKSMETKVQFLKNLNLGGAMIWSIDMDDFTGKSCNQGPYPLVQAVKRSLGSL
Summary of the method: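 S143D/I145E mutant was secreted from methanol-induced Pichia pastoris GS115 and purified by CM-Sepharose and size exclusion. 20 nM enzyme with 4MU-(GlcNAc)3 in 0.2 M Na2HPO4/0.1 M citric acid pH 5.5, 60 min at 37°C. Quenched with 3 M glycine/NaOH pH 10; read at ex 360/em 460 nm. Triplicates, no-enzyme blank subtracted. Kinetic parameters from curve fit over three independent experiments; Ki by non-linear regression.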

YKL-39 = molecular target: T2, YKL-39 (Homo sapiens, UniProt Q15782); assay: Glycan array screen; assay type: binding; conditions: AlexaFluor 488-labelled YKL-39, array of 264 glycans
T2 sequence (Q15782 27-390): T1 sequence (Q15782 27-390 S143D/I145E) with D117S, E119I
Summary of the method: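 Amino-linked natural and synthetic glycans were printed on modified glass slides, six replicates each. Dye-labelled protein was applied for 1 h at room temperature. Slides were spun dry and scanned at ex 495/em 520 nm. Means ± S.D. of four observations.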

hAMCase = conditions: cited from earlier work

Chain of hCHT (human chitotriosidase) (Q13231 22-466): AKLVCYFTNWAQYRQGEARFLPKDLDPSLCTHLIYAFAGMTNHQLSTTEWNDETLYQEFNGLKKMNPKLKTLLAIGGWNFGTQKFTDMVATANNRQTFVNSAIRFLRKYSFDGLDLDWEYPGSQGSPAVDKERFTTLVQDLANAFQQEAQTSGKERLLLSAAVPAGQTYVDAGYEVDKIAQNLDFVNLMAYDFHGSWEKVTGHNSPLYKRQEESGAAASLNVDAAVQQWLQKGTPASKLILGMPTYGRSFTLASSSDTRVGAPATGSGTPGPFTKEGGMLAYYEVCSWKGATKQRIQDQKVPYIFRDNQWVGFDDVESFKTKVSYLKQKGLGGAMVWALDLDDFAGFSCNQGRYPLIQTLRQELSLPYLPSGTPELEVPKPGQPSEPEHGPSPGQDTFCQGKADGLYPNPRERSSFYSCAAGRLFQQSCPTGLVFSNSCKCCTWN

Compound: CC(=O)N[C@H]1[C@H](Oc2ccc3c(C)cc(=O)oc3c2)O[C@H](CO)[C@@H](O[C@@H]2O[C@H](CO)[C@@H](O[C@@H]3O[C@H](CO)[C@@H](O)[C@H](O)[C@H]3NC(C)=O)[C@H](O)[C@H]2NC(C)=O)[C@@H]1O [4MU-(GlcNAc)3, 4-methylumbelliferyl-β-D-N,N′,N′’-triacetylchitotriose]
kcat ([1]; fluorigenic pseudosubstrate, pH 5.5, 37°C): 15.7 ± 0.3 s⁻¹
Km ([1]; read-out: Michaelis constant (Km), fluorigenic pseudosubstrate, pH 5.5, 37°C): 53 ± 3 µM
kcat ([2]; YKL-39 S143D/I145E, fluorigenic pseudosubstrate, pH 5.5, 37°C): 0.02 ± 0.0002 s⁻¹
Km ([2]; read-out: Michaelis constant (Km), YKL-39 S143D/I145E, fluorigenic pseudosubstrate, pH 5.5, 37°C): 9 ± 1 µM

Compound: Cn1cnc2c1c(=O)n(CCCn1c(=O)c3[nH]cnc3n(C)c1=O)c(=O)n2C [bisdionin F]
activity against hAMCase (hAMCase): submicromolar
selectivity for hAMCase over hCHT (hAMCase): selectivity over hCHT

Compound: (GlcNAc)5
binding to YKL-39 in glycan array (relative fluorescence) (YKL-39): strongest binders

Further lines, results first:

binding to YKL-39 in glycan array (relative fluorescence) (YKL-39): strongest binders
Compound: CC(=O)N[C@H]1[C@H](O[C@H]2[C@H](O)[C@@H](NC(C)=O)[C@H](O[C@H]3[C@H](O)[C@@H](NC(C)=O)C(O)O[C@@H]3CO)O[C@@H]2CO)O[C@H](CO)[C@@H](O[C@@H]2O[C@H](CO)[C@@H](O[C@@H]3O[C@H](CO)[C@@H](O[C@@H]4O[C@H](CO)[C@@H](O)[C@H](O)[C@H]4NC(C)=O)[C@H](O)[C@H]3NC(C)=O)[C@H](O)[C@H]2NC(C)=O)[C@@H]1O (stereo partly drawn) [(GlcNAc)6, chitohexaose]

Ki [2]: 120 ± 2 µM
Compound: CCc1nc2c([nH]1)c(=O)n(CCCn1c(=O)c3c(ncn3C)n(C)c1=O)c(=O)n2C [bisdionin G, 1-{3-[3,7-dimethyl-2,6-dioxo-2,3-dihydro-6H-purin-1(7H)-yl]propyl}-8-ethyl-3-methyl-1H-purine-2,6(3H, 7H)-dione]
